Only some compounds are listed: those with a hit (about 2.4% of all), similar ones and a draw of the others.
NPY Y1 blocker: blocks the human neuropeptide Y Y1 receptor; inhibition, % at 3.6 µM; HEK293-CNG Y1 cells, membrane potential fluorescence; NPY at EC95, then isoproterenol; AID 1040; 200,000 compounds, 1% hits; P25929;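 active means inhibition above the campaign mean inhibition of all tested compounds plus 3 SD, cut at about 20% in these data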;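 further: 0% = DMSO wells given NPY plus isoproterenol and 100% = isoproterenol alone without NPY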
Target sequence (P25929 whole entry, looked up): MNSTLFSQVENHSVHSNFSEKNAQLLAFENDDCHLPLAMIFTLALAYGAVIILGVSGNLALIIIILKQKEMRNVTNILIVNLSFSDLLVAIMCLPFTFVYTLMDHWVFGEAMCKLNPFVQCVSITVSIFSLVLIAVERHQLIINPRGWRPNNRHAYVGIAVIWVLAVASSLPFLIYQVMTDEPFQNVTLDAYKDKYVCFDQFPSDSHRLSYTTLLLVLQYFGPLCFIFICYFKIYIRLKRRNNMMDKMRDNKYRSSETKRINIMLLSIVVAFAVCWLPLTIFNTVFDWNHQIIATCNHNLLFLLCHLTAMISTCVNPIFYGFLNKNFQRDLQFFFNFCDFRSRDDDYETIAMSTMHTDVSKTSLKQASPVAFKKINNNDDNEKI
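Material: HEK293 cells co-expressing NPY Y1 receptor and cyclic-nucleotide gated channel. Timing: compound incubation 1 h at room temperature, readout 45 min post-stimulation. Signal: fluorescence, membrane potential probe.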
NPY1 pot ag: potentiates or activates human NPY-Y1 receptor. activation, % at 3.6 µM. AID 1304. NPY-Y1 expressing cells, potentiator/agonist activation. P25929. 220,000 compounds, 0.37% hits; in the data active means activation above about 33%, passing the limit was not always enough;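 further: cells stimulated with NPY at EC10 then isoproterenol at EC100; 0% = low agonist plus stimulus and 100% = saturating agonist plus stimulus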
NPY Y2 blocker: antagonists of human neuropeptide Y receptor Y2 | P49146 | NPY-Y2 expressing cells, antagonist mode | inhibition, % at 2.7 µM | 140,000 compounds, 0.99% hits | AID 793;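 further: 0% = vehicle with agonist challenge and 100% = reference antagonist with challenge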
S1P4 antag: antagonists of human S1P4 receptor; O95977; inhibition, % at 4.98 µM; 220,000 compounds, 0.26% hits; S1P4-expressing cells, antagonist mode, reporter read-out; in the data active means inhibition above about 29%;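 further: 0% = wells stimulated with agonist and 100% = vehicle wells without agonist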
S1P4 ag: agonists of human S1P4 receptor | AID 1509 | 220,000 compounds, 0.35% hits | S1P4-expressing cell line, agonist reporter assay | O95977 | activation, % at 4.98 µM; in the data active means activation above about 11%;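 further: 0% = DMSO vehicle and 100% = reference agonist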
NPY2 pot ag: potentiators or agonists of human neuropeptide Y receptor Y2; cells expressing NPY-Y2, potentiator/agonist read-out; 220,000 compounds, 0.45% hits; activation, % at 3.6 µM; P49146; in the data active means activation above about 27%;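 further: cells stimulated with NPY near EC25 plus isoproterenol at EC100; 0% = vehicle plus submaximal agonist and 100% = vehicle plus saturating agonist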
NPY1 antag conf: human NPY-Y1 antagonism, confirmation. shares compounds with NPY Y1 blocker. HEK293-CNG NPY-Y1, membrane potential fluorescence, cAMP; NPY challenge against isoproterenol-raised cAMP. inhibition, % at 3.6 µM. 1,200 compounds, 21% hits; in the data active means inhibition above about 20%;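 further: 0% = vehicle with agonist plus stimulus and 100% = stimulus alone without agonist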
NPY2 antag ctr: human NPY-Y2 antagonism in NPY-Y1 counter-screen. shares compounds with NPY Y1 blocker. HEK293 NPY-Y2 CNG membrane potential fluorescence; cells given NPY, then isoproterenol. inhibition, % at 3.6 µM. 1,200 compounds, 28% hits. AID 1255;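 further: 0% = DMSO with agonist challenge and 100% = reference antagonist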
Numbers without * were called inactive; nt = not tested or not shown. Unless noted, no stated cut-off is given here; in the data, active means inhibition above about 17%; inactive means the rest.

SMILES | NPY Y1 blocker | NPY1 pot ag | NPY Y2 blocker | S1P4 antag | S1P4 ag | NPY2 pot ag | NPY1 antag conf | NPY2 antag ctr
CCC(Oc1ccc(C)c(C)c1)C(=O)O (centres undefined) | 23* | -6 | 6 | 0 | -1 | -3 | 5 | 6
Cc1nc(SCC(=O)Nc2cccnc2Cl)nc(C)c1C | 4 | 2 | nt | -9 | 1 | -3 | nt | nt
CCOc1ccc(N(CC(=O)NCCc2ccc(Cl)cc2)S(=O)(=O)c2c(C)[nH]c(=O)[nH]c2=O)cc1 | -4 | 1 | nt | -15 | 1 | 6 | nt | nt
CCCn1c(NC(=O)c2ccc(C)cc2)nc2ccccc21 | 8 | -82 | 12 | 0 | -1 | -38 | nt | nt
CCOc1ccccc1-c1nc(-c2ccc(NC(=O)Cc3ccccc3OC)cc2)no1 | 4 | -26 | 1 | -17 | -1 | -19 | nt | nt
CCOC(=O)CSc1nc(C(C)C)nc2sc(C)c(C)c12 | 23* | -43 | nt | 24 | 1 | -36 | 39* | 41*
COc1ccc(C(=O)Nc2ccc(-c3ccc(C)o3)cc2)cc1S(=O)(=O)N1CCOCC1 | 20* | 23 | 0 | -2 | -4 | 15 | 16 | 14
CCOC(=O)c1ccc(CNC(=O)CSc2nnnn2-c2ccc(Cl)cc2)o1 | 20* | -9 | 8 | -9 | 0 | -14 | 10 | 12
Cc1ccc(-c2c[n+](CC(=O)c3ccc(Br)cc3)c3n2CCCCC3)cc1 | 35* | -34 | nt | -12 | 0 | 5 | 52* | 31*
O=C(COc1ccccc1Cl)Nc1ccc(CN2CCCCC2)cc1 | 13 | -11 | nt | -10 | 2 | 0 | nt | nt
COc1ccc(OCC(O)CN2CCN(c3ccc(Cl)cc3)CC2)cc1 (centres undefined) | nt | 16 | nt | -16 | -1 | -7 | nt | nt
Cc1ccc(C(c2nnnn2C2CCCCC2)N2CCc3ccccc32)cc1 (centres undefined) | 10 | 5 | 3 | -11 | -1 | -9 | nt | nt
COc1ccc(OC)c(/C=c2\sc3nc(-c4cccs4)nn3c2=O)c1 | 20* | -32 | 5 | -2 | 1 | -9 | 3 | 2
O=C(c1ccccn1)N(CC1CCCO1)C1(C(=O)NC2CCCCC2)CCCCC1 (centres undefined) | 13 | -13 | 12 | -15 | -2 | -6 | nt | nt
O=C(NN1CCOCC1)c1cc(-c2ccc(Cl)c(Cl)c2)nc2ccccc12 | 1 | 7 | 12 | -17 | 1 | 0 | nt | nt
O=C1C=C(c2ccccc2)CC(/C=C/c2ccccc2)C1 (centres undefined) | 23* | -38 | 9 | -18 | 1 | 4 | 16 | 10
CN(Cc1ccccc1)CC(O)COc1ccc(CNCc2ccc(Cl)s2)cc1 (centres undefined) | 29* | -34 | nt | 4 | -1 | -24 | 20* | 30*
O=C(COC(=O)Cc1ccccc1F)Nc1cccc(F)c1 | -2 | 21 | nt | -13 | 1 | 8 | nt | nt
CC/C(O)=C1\C(=O)CCCC1=NCCc1nc2ccccc2[nH]1 | 3 | 13 | nt | 8 | -4 | 9 | nt | nt
CC1(c2ccccc2)CC(C)(C)N(C(=O)C2CCCO2)c2ccccc21 (centres undefined) | 27* | -25 | 16 | -5 | -2 | -5 | 11 | 8
Clc1ccc(CN(CC2CCCO2)C(c2cccs2)c2nnnn2C2CCCC2)cc1 (centres undefined) | 40* | -16 | 11 | 1 | -2 | -2 | 13 | 16
CC1CC1c1ccc(/C=C(\C#N)C(=O)Nc2ccccc2Cl)o1 (centres undefined) | 23* | -2 | 5 | -5 | 0 | -3 | 11 | 8
CC(=O)Cc1cc2cc([N+](=O)[O-])ccc2oc1=O | nt | -7 | nt | 11 | 0 | -13 | nt | nt
Cc1ccc(C(=O)c2cc([N+](=O)[O-])ccc2N2CCOCC2)c(C)c1 | 34* | -4 | 3 | -3 | 1 | -8 | 6 | 22*
Cc1cccc2cc(CN(Cc3ccco3)C(=O)Nc3cccc(C#N)c3)c(Cl)nc12 | 34* | -27 | 9 | -11 | -2 | -32 | 19 | 9
CCC(=O)N(Cc1ccco1)c1nc(-c2ccccc2)cs1 | 10 | -11 | 10 | -10 | 1 | 8 | nt | nt

Assay outcomes (PubChem BioAssay)
